Only some compounds are listed: those with a hit (about 6% of all), similar ones and a draw of the others.
Jurkat tox 60K – cytotoxicity toward Jurkat cells. Jurkat E6.1 viability, ATP luminescence, 48 h. inhibition, % at 4 µM. 1.2% of 56,000 active;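 active = inhibition above the mean inhibition of all tested compounds plus 3 SD, cut at about 28% in these data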
H69AR inhibit – blocks growth of human H69AR lung tumor cells; H69AR lung tumor viability, ATP luminescence, 72 h; active compounds read low; viability, % at 10 µM; 6% of 85,000 active; AID 598;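 active = viability at or below 40%; inactive = viability above 40%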;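 note: multidrug resistant small cell line overexpressing MRP-1 efflux transporter; 100% = mean luminescence of untreated control wells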
Pyk2 oligo antag – blocks oligomerization of human Pyk2 in cells; Q14289; Q293 cells, Pyk2 FERM NanoBiT luminescence; active compounds read low; z-score (the deposit names both 25 µM and 10 µM); 0.83% of 99,000 active; AID 1347419;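 active = Z-score of -3 or lower, scaled per plate to the spread of control and sample wells; inactive = z-score above -3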;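 note: negative z-score means lost luminescence so less FERM oligomerization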
cytoskel mod – alters cytoskeleton assembly in HUVEC cells; 0.18% of 91,000 active; inhibition, % at 2 µM; HUVEC TNFa F-actin phalloidin imaging, high content;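 active = inhibition above the batch mean plus 3 SD and confirmed as a hit by visual image inspection, cut at about 30% in these data, passing the limit was not always enough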
HUVEC prolif 384 – human endothelial cell proliferation inhibition. viability, % at 10 µM (by protocol). 1.1% of 86,000 active. HUVEC proliferation, CellTiter-Glo luminescence, 72 h; active compounds read low. AID 648;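 active = viability at or below 30%; inactive = viability above 30%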;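 note: 100% = median luminescence of DMSO-only cell control wells on each plate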
Lung fibro prol – blocks proliferation of human lung fibroblasts | AID 719 | viability, % at 10 µM | LL 47 human lung fibroblast viability, ATP luminescence; active compounds read low | 1.1% of 85,000 active;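 active = viability at or below 50% in the single dose screen; inactive = viability above 50%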;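 note: compound exposure lasted 72 h before the ATP readout; 100% = median luminescence of untreated cell-only wells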
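material = human LL 47 lung fibroblast cells | dosing = compounds added from tenfold dosing solution, 0.1% DMSO final | timing = overnight cell rest, 72 h compound treatment at 37 °C | measured by = CellTiter-Glo luminescence measuring cellular ATP | evaluation = % viability versus median cells-only luminescence | control set = cell-only wells, no compound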
* = called active by the depositor; . = not tested or not shown.

SMILES	Jurkat tox 60K	H69AR inhibit	Pyk2 oligo antag	cytoskel mod	HUVEC prolif 384	Lung fibro prol
Brc1ccc(Nc2nc3ccccc3n3nnnc23)cc1	.	35.8*	.	6.0	47.5	78.5
Cc1ccc(CNC(=O)C(C)OC(=O)c2cccs2)cc1 (centres undefined)	.	96.5	0.92	.	103.1	97.2
O=c1[nH]c2cc3c(cc2cc1CN(Cc1ccccc1)Cc1nnnn1Cc1ccco1)OCCO3	4.5	45.0	1.11	0.1	69.3	92.6
CCOc1ccc(C(=O)N/N=C/c2cccc3cccnc23)cc1	.	.	-0.68	-9.1	.	.
Cc1nn(C)c(C)c1NC(=O)CN1CCC(O)(c2ccc3c(c2)OCO3)CC1	-7.9	104.5	1.44	2.0	93.8	87.9
COc1cccc(N(C(=O)Cn2nnc(-c3cccs3)n2)C(C(=O)NC(C)C)c2ccc(C)o2)c1 (centres undefined)	.	88.4	-3.5*	4.8	51.8	91.2
CCc1nnc(NS(=O)(=O)c2ccc(NC(=S)NC(=O)/C=C/c3ccc(C(C)C)cc3)cc2)s1	.	.	-1.11	0.9	.	.
CCC(C)c1ccc(OCCCCN2CCOCC2)cc1 (centres undefined)	.	82.3	0.01	6.4	79.1	92.4
CC(=O)C1=C(C)NC(SCC(=O)c2ccc(Cl)cc2)=C(C#N)C1c1ccco1 (centres undefined)	-7.3	28.7*	-0.12	10.0	63.2	.
Cc1ccc(S(=O)(=O)Nc2cc(C(=O)NCCN3CCCC3)ccc2N2CCCCC2)cc1	-0.1	77.9	1.4	-20.5	27.5*	89.5
Cc1[nH]nc(-c2ccc(O)cc2O)c1Oc1ccccc1	.	36.0*	-2.37	.	80.7	85.2
Cc1ccc2c(c1)CCCN2C(=O)c1c(C)noc1C	-0.3	91.0	-0.71	14.6	78.4	86.6
Cc1cc(C)n2nc(C(=O)OCCOc3ccc(F)cc3)nc2n1	-7.4	99.2	-0.81	19.3	94.4	110.1
CCOCCOCCC(C(=O)OCC)P(=O)(c1ccccc1)c1ccccc1 (centres undefined)	.	95.2	1.32	4.8	96.4	101.4
COc1ccc(NC(C)=O)cc1NC(C)C(=O)Nc1cccc2ccccc12 (centres undefined)	.	77.0	0.23	5.3	104.1	98.4
CCCCCn1c(=O)[nH]c2cc(C(=O)N3CCN(Cc4ccc5c(c4)OCO5)CC3)ccc2c1=O	.	9.3*	-0.71	.	45.0	61.5
CCN(CC)CCNc1nc2c(c(=O)[nH]c(=O)n2C)n1CC(O)COc1ccc(Cl)cc1Cl (centres undefined)	1.6	77.2	-0.46	-13.1	83.2	91.6
COc1ccccc1-c1nnc2sc(-c3cc4ccccc4o3)nn12	86.7*	31.2*	-0.51	-15.3	49.1	48.7*
CN(C)c1ccc(-c2nn3c(-c4ccncc4)nnc3s2)cc1	5.0	32.2*	.	.	65.3	91.2
CCN(c1ccccc1)c1cc(C)nc2nc(C)nn12	-1.9	72.3	.	.	97.3	105.1
CC(=O)c1cccc(NC(=O)Nc2ccc3c(c2)N(C)C(=O)CS3)c1	.	24.0*	-3.28*	-22.1	33.7	93.5
CC(C)C[C@H](N)c1nnc(S(=O)(=O)Cc2ccc(F)cc2)o1	10.0	5.9*	-0.48	.	100.1	67.5
CCn1c(=O)cc(C(=O)OC)sc1=Nc1ccc(F)c(F)c1	9.7	0.7*	.	13.3	56.5	15.6*
O=S(=O)(NCC1CCCO1)c1ccc(S(=O)(=O)N(Cc2ccc(F)cc2)C2CCCCC2)cc1 (centres undefined)	.	62.4	-0.36	15.7	70.2	79.9
CC(C)OC(=O)CCC1(C(=O)O)CCC(=O)NC1 (centres undefined)	-3.7	.	0.21	4.6	.	.
SMILES	Jurkat tox 60K	H69AR inhibit	Pyk2 oligo antag	cytoskel mod	HUVEC prolif 384	Lung fibro prol
CCCN(CCC)CCNC(=O)c1cc2c(=O)n(C)c3ccccc3c2n1C	0.7	76.0	.	1.3	82.6	83.4
COc1ccc(-c2nnc(NC(=O)c3ccccc3C)o2)cc1	42.8*	73.8	.	.	30.8	73.8
CCN1C(=O)/C(=C/N2CCc3ccccc32)SC1=S	-7.9	70.5	-0.5	-11.3	99.0	98.3
CN(CCCC(=O)Nc1ccncc1)S(=O)(=O)c1ccc(Cl)cc1	44.8*	91.2	0.84	-21.2	95.8	96.7
COc1cc(-c2nnc(COC(=O)c3c4c(nc5ccccc35)CCCC4)o2)cc(OC)c1OC	.	.	.	5.8	.	.
COc1cccc(Nc2nnc(SCc3cc([N+](=O)[O-])cc4c3OCOC4)s2)c1	.	.	-3.26*	-0.1	.	.
CCCCN=c1scc(-c2ccc3c(c2)NC(=O)CO3)n1N=C1CCCC1	.	.	0.23	-7.1	.	.
Cn1nc([N+](=O)[O-])nc1Oc1ccccc1	.	96.6	0.5	4.0	88.4	97.5
Cn1c(=O)c2c(nc(SCCCC#N)n2Cc2c(F)cccc2Cl)n(C)c1=O	2.6	51.1	.	-6.5	90.4	94.9
